Key:
[1] = approximate, from the literature; ref not given; cited from earlier work
[2] = pH of saturated solutions in biorelevant media; assay type: physicochemical; settings: 24 h, 37 °C, pH probe; for pH of saturated solution in FaSSGF: excess solid in FaSSGF, initial pH 1.6; for pH of saturated solution in FaSSGF / pH of saturated solution in FaSSIF / pH of saturated solution in FeSSIF: 350 rpm, n = 3; for pH of saturated solution in FaSSIF: excess solid in FaSSIF, initial pH 6.5; for pH of saturated solution in FeSSIF: excess solid in FeSSIF, initial pH 5.0
Method in brief: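 Excess solid was added separately to 1 mL of each medium: FaSSIF (pH 6.5; NaTC 3 mM, lecithin 0.75 mM), FeSSIF (pH 5.0; 15 mM, 3.75 mM), FaSSGF (pH 1.6; 0.08 mM, 0.02 mM), or blank versions without NaTC and lecithin. Samples were shaken at 350 rpm for 24 h at 37 °C, then read with a pH probe. Triplicate; mean ± standard deviation, n = 3.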

Saturation = assay type: physicochemical; settings: 24 h, 37 °C, in words; for saturation solubility in gastric media, rank among the media: FaSSGF and blank FaSSGF, pH 1.6

Compound | pKa [1] | pH of saturated solution in FaSSGF [2] | pH of saturated solution in FaSSIF [2] | pH of saturated solution in FeSSIF [2] | saturation solubility in gastric media, rank among the media (Saturation) | saturation solubility in FaSSIF, rank among the media (Saturation; FaSSIF, pH 6.5) | pH of media in the presence of excess material, all media investigated ([2]; FaSSIF, FeSSIF, FaSSGF and blank equivalents)
CCCCCCCCCC(=O)[O-].[Na+] [C10, sodium caprate] | approximately 5 | 9.2 | 9.0 | 8.8 |  |  | 
O=C([O-])CCCCCCCNC(=O)c1ccccc1O.[Na+] [SNAC, salcaprozate sodium] | approximately 5 | 7.6 | 7.9 | 7.7 | lowest | highest | 
insulin: recombinant human insulin procured from Merck KGaA, used as model peptide |  |  |  |  | highest solubility |  | did not appear to impact media pH
